In ChEMBL document CHEMBL1126705, “16 beta-([18F]fluoro)estrogens: systematic investigation of a new series of fluorine-18-labeled estrogens as potential imaging agents for estrogen-receptor-positive breast tumors” (J Med Chem, 1993):

Experiments:
Rattus norvegicus [1] = experiment: Tested in vivo for the biodistribution in rat uterus after 3 hours following an intravenous dose of 50 microCi of drug in 10%ethanol saline; format: ADME, organism-based
Outline: (§1)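 Immature (25-day-old) female Sprague-Dawley rats, ether-anesthetized, given the fluorine-18-labeled estrogen by femoral vein injection in 10% ethanol saline. […] Other groups were killed by decapitation at 1 or 3 h. Blood and organs were weighed and gamma-counted. Data are % injected dose/g, mean ± SD, typically n = 5 per group.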

Rattus norvegicus [2] = experiment: Tested in vivo for the biodistribution in rat uterus/blood after 3 hours following an intravenous dose of 50 microCi of drug in 10%ethanol saline; format: ADME, organism-based
Outline: (§2)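 Female Sprague-Dawley rats, 25 days old (~40–53 g), ether-anesthetized, given the 18F-labeled estrogen iv via femoral vein in 10% ethanol saline. […] Others were sacrificed by decapitation at 1 or 3 h. Blood and organs were excised, weighed and gamma counted as % injected dose/g, mean ± SD, typically n = 5 (4–6).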

Rattus norvegicus [3] = experiment: Tested in vivo for the biodistribution in rat thymus at 1 hour after intravenous dose of 50 microCi of drug in 10%ethanol saline; format: ADME, organism-based; outline: as §1
Rattus norvegicus [4] = experiment: Tested in vivo for the biodistribution in rat uterus at 1 hour after intravenous dose of 50 microCi of drug in 10%ethanol saline; format: ADME, organism-based; outline: as §2
Rattus norvegicus [5] = experiment: Tested in vivo for the biodistribution in rat kidney at 1 hour after intravenous dose of 50 microCi of drug in 10%ethanol saline; format: ADME, organism-based
Outline: (§3)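 Ether-anesthetized 25-day-old female Sprague-Dawley rats (~40–53 g) got the [18F] tracer in 10% ethanol saline via femoral vein. Rats were decapitated at 1 or 3 h, and blood and organs were weighed and gamma-counted. Values are % injected dose/g as mean ± SD, n = 5 per time point.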

Rattus norvegicus [6] = experiment: Tested in vivo for the biodistribution in rat kidney at 1 hour after intravenous dose of 50 microCi of the drug and 15 u g of estradiol; format: ADME, organism-based; outline: as §1
[7] = target: T1, Estrogen receptor (Rattus norvegicus) (UniProt P06211+Q62986)
Rattus norvegicus [8] = experiment: Tested in vivo for the biodistribution in rat muscle at 1 hour after intravenous dose of 50 microCi of drug in 10%ethanol saline; format: ADME, organism-based, Muscle tissue; outline: as §1
Rattus norvegicus [9] = experiment: Tested in vivo for the biodistribution in rat ovaries at 1 hour after intravenous dose of 50 microCi of drug in 10%ethanol saline; format: ADME, organism-based, Female gonad; outline: as §1
Rattus norvegicus [10] = experiment: Tested in vivo for the biodistribution in rat ovaries after 3 hours following an intravenous dose of 50 microCi of drug in 10%ethanol saline; format: ADME, organism-based, Female gonad; outline: as §1
Rattus norvegicus [11] = experiment: Tested in vivo for the biodistribution in rat uterus/blood at 1 hour after intravenous dose of 50 microCi of drug in 10%ethanol saline; format: ADME, organism-based; outline: as §2
[12] = target: T2, Sex hormone-binding globulin (Homo sapiens) (UniProt P04278); experiment: Relative binding affinity against sex steroid binding protein (SBP)
T2 sequence (whole entry): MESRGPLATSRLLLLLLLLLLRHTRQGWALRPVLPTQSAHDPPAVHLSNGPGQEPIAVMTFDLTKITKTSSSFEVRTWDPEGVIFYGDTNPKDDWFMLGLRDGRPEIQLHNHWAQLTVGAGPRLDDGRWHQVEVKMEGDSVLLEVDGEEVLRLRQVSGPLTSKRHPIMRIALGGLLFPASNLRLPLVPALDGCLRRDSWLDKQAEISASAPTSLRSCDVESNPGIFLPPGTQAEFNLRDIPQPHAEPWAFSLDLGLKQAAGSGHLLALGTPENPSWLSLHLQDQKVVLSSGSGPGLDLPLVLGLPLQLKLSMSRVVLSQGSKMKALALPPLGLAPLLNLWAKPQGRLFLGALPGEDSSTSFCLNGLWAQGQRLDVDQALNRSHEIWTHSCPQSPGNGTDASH

Rattus norvegicus [13] = experiment: Tested in vivo for the biodistribution in rat thymus at 1 hour after intravenous dose of 50 microCi of the drug and 15 ug of estradiol; format: ADME, organism-based; outline: as §1
Rattus norvegicus [14] = experiment: Tested in vivo for the biodistribution in rat fat after 3 hours following an intravenous dose of 50 microCi of drug in 10%ethanol saline; format: ADME, organism-based, Adipose tissue; outline: as §3
Rattus norvegicus [15] = experiment: Tested in vivo for the biodistribution in rat uterus/blood at 1 hour after intravenous dose of 50 microCi of the drug and 15 ug of estradiol; format: ADME, organism-based; outline: as §2
Rattus norvegicus [16] = experiment: Tested in vivo for the biodistribution in rat kidney after 3 hours following an intravenous dose of 50 microCi of drug in 10%ethanol saline; format: ADME, organism-based; outline: as §3
Rattus norvegicus [17] = experiment: Tested in vivo for the biodistribution in rat liver at 1 hour after intravenous dose of 50 microCi of drug in 10%ethanol saline; format: ADME, organism-based; outline: as §1
[18] = target: T1, Estrogen receptor (Rattus norvegicus); remark: listed apart in the source
Rattus norvegicus [19] = experiment: Tested in vivo for the biodistribution in rat uterus at 1 hour after intravenous dose of 50 microCi of the drug and 15 ug of estradiol; format: ADME, organism-based; outline: as §2
Rattus norvegicus [20] = experiment: Tested in vivo for the biodistribution in blood of female rat at 1 hour after intravenous dose of 50 microCi of drug in 10%ethanol saline; format: ADME, organism-based; outline: as §3
Rattus norvegicus [21] = experiment: Tested in vivo for the biodistribution in rat uterus/muscle at 1 hour after intravenous dose of 50 microCi of drug in 10%ethanol saline; format: ADME, organism-based, Muscle tissue; outline: as §2
Rattus norvegicus [22] = experiment: Tested in vivo for the biodistribution in rat uterus/muscle at 1 hour after intravenous dose of 50 microCi of the drug and 15 ug of estradiol; format: ADME, organism-based, Muscle tissue; outline: as §2
Rattus norvegicus [23] = experiment: Tested in vivo for the biodistribution in rat bone after 3 hours following an intravenous dose of 50 microCi of drug in 10%ethanol saline; format: ADME, organism-based, Bone element; outline: as §3
Rattus norvegicus [24] = experiment: Tested in vivo for the biodistribution in rat bone at 1 hour after intravenous dose of 50 microCi of the drug and 15 ug of estradiol; format: ADME, organism-based, Bone element
Rattus norvegicus [25] = experiment: Tested in vivo for the biodistribution in rat uterus/muscle after 3 hours following an intravenous dose of 50 microCi of drug in 10%ethanol saline; format: ADME, organism-based, Muscle tissue; outline: as §2
Rattus norvegicus [26] = experiment: Tested in vivo for the biodistribution in blood of female rat after 3 hours following an intravenous dose of 50 microCi of drug in 10%ethanol saline; format: ADME, organism-based; outline: as §3
[27] = target: T3, Alpha-fetoprotein (Rattus norvegicus) (UniProt P02773); experiment: Relative binding affinity for Alphafetoprotein
T3 sequence (whole entry): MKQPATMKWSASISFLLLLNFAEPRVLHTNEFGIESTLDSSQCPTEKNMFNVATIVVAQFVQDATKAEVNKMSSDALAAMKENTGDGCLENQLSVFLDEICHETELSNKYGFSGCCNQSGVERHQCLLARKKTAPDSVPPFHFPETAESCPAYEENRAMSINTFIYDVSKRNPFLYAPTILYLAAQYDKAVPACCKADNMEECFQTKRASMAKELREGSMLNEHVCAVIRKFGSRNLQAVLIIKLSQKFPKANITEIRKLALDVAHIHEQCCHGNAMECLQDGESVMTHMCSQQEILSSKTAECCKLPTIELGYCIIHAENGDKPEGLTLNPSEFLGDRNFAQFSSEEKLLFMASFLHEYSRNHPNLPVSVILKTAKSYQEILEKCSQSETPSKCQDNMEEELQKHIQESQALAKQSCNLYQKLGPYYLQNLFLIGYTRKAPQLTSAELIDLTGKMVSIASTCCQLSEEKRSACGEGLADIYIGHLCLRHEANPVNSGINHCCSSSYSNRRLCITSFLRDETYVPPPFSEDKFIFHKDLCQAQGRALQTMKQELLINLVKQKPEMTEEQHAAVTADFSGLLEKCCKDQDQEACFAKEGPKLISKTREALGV

Rattus norvegicus [28] = experiment: Tested in vivo for the biodistribution in blood of female rat at 1 hour after intravenous dose of 50 microCi of the drug and 15 u g of estradiol; format: ADME, organism-based
Rattus norvegicus [29] = experiment: Tested in vivo for the biodistribution in rat fat at 1 hour after intravenous dose of 50 microCi of the drug and 15 ug of estradiol; format: ADME, organism-based, Adipose tissue
Rattus norvegicus [30] = experiment: Tested in vivo for the biodistribution in rat muscle at 1 hour after intravenous dose of 50 microCi of the drug and 15 ug of estradiol; format: ADME, organism-based, Muscle tissue; outline: as §1
[31] = Partition coefficient (logP); format: physicochemical; conditions: octanol/water
Outline: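 Octanol/water log P estimated from log k'w measured by reversed-phase HPLC (Minick method) on a C8 silica column.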

Rattus norvegicus [32] = experiment: Tested in vivo for the biodistribution in rat ovaries at 1 hour after intravenous dose of 50 microCi of the drug and 15 ug of estradiol; format: ADME, organism-based, Female gonad; outline: as §1
Rattus norvegicus [33] = experiment: Tested in vivo for the biodistribution in rat bone at 1 hour after intravenous dose of 50 microCi of drug in 10%ethanol saline; format: ADME, organism-based, Bone element; outline: as §3
Rattus norvegicus [34] = experiment: Tested in vivo for the biodistribution in rat liver after 3 hours following an intravenous dose of 50 microCi of drug in 10%ethanol saline; format: ADME, organism-based; outline: as §1
Rattus norvegicus [35] = experiment: Tested in vivo for the biodistribution in rat liver at 1 hour after intravenous dose of 50 microCi of the drug and 15 u g of estradiol; format: ADME, organism-based; outline: as §1
Rattus norvegicus [36] = experiment: Tested in vivo for the biodistribution in rat fat at 1 hour after intravenous dose of 50 microCi of drug in 10%ethanol saline; format: ADME, organism-based, Adipose tissue; outline: as §3
Rattus norvegicus [37] = experiment: Tested in vivo for the biodistribution in rat muscle after 3 hours following an intravenous dose of 50 microCi of drug in 10%ethanol saline; format: ADME, organism-based, Muscle tissue; outline: as §1
Rattus norvegicus [38] = experiment: Tested in vivo for the biodistribution in rat thymus after 3 hours following an intravenous dose of 50 microCi of drug in 10%ethanol saline; format: ADME, organism-based; outline: as §1

Structure (SMILES) | Injected (Rattus norvegicus [1]) | Injected (Rattus norvegicus [2]) | Injected (Rattus norvegicus [3]) | Injected (Rattus norvegicus [4]) | Injected (Rattus norvegicus [5]) | Injected (Rattus norvegicus [6]) | BSI [7] | Injected (Rattus norvegicus [8]) | Injected (Rattus norvegicus [9]) | Injected (Rattus norvegicus [10]) | Injected (Rattus norvegicus [11]) | relative binding affinity (RBA) [12] | Injected (Rattus norvegicus [13]) | Injected (Rattus norvegicus [14]) | Injected (Rattus norvegicus [15]) | Injected (Rattus norvegicus [16]) | Injected (Rattus norvegicus [17]) | NSB [18] | Injected (Rattus norvegicus [19]) | Injected (Rattus norvegicus [20]) | further results
C#C[C@]1(O)[C@@H](F)C[C@H]2[C@@H]3CCc4cc(O)ccc4[C@H]3[C@@H](OC)C[C@@]21C | 12.99% | 129.8% | 0.852% | 18.26% | 1.961% | 1.038% | 116 | 0.739% | 5.2% | 3.51% | 66.26% | 0.037 | 0.44% | 0.858% | 7.52% | 0.973% | 3.244% | 0.67 | 2.548% | 0.284% | Injected (Rattus norvegicus [21]): 24.31%; Injected (Rattus norvegicus [22]): 5.25%; Injected (Rattus norvegicus [23]): 2.007%; Injected (Rattus norvegicus [24]): 1.477%; Injected (Rattus norvegicus [25]): 32.76%; Injected (Rattus norvegicus [26]): 0.101%; relative binding affinity (RBA) [27]: < 0.01; Injected (Rattus norvegicus [28]): 0.38%; Injected (Rattus norvegicus [29]): 0.679%; Injected (Rattus norvegicus [30]): 0.525%; logP [31]: 2.87; Injected (Rattus norvegicus [32]): 1.661%; Injected (Rattus norvegicus [33]): 1.384%; Injected (Rattus norvegicus [34]): 2.129%; Injected (Rattus norvegicus [35]): 3.708%; Injected (Rattus norvegicus [36]): 1.538%; Injected (Rattus norvegicus [37]): 0.389%; Injected (Rattus norvegicus [38]): 0.454%
C#C[C@]1(O)[C@@H](F)C[C@H]2[C@@H]3CCc4cc(O)ccc4[C@H]3[C@@H](CC)C[C@@]21C | 9.09% | 64.53% | 0.815% | 8.2% | 1.886% | 0.709% | 189 | 0.725% | 3.934% | 3.115% | 33.61% | 11 | 0.277% | 1.805% | 4.03% | 1.03% | 4.023% | 2.43 | 0.88% | 0.264% | Injected (Rattus norvegicus [21]): 11.41%; Injected (Rattus norvegicus [22]): 3.5%; Injected (Rattus norvegicus [23]): 1.606%; Injected (Rattus norvegicus [24]): 1.037%; Injected (Rattus norvegicus [25]): 23.55%; Injected (Rattus norvegicus [26]): 0.144%; relative binding affinity (RBA) [27]: 0.147; Injected (Rattus norvegicus [28]): 0.227%; Injected (Rattus norvegicus [29]): 2.174%; Injected (Rattus norvegicus [30]): 0.262%; logP [31]: 4.12; Injected (Rattus norvegicus [32]): 1.712%; Injected (Rattus norvegicus [33]): 1.365%; Injected (Rattus norvegicus [34]): 4.003%; Injected (Rattus norvegicus [35]): 3.888%; Injected (Rattus norvegicus [36]): 3.375%; Injected (Rattus norvegicus [37]): 0.382%; Injected (Rattus norvegicus [38]): 0.493%
